According to ChEMBL document CHEMBL2396581, “20(S)-Protopanaxadiol (PPD) analogues chemosensitize multidrug-resistant cancer cells to clinical anticancer drugs” (Bioorg Med Chem, 2013):

Key:
Assay type in all cases: cell-based; call rule not given here
[1] = target: T1, ATP-dependent translocase ABCB1 (Homo sapiens, UniProt P08183); experiment: Inhibition of p-gp in human KB/VCR cells assessed as potentiation of 1 uM docetaxel-induced cytotoxicity at 5 uM after 72 hrs by MTT assay
In short: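 KBvcr cells seeded at 5 × 10^3 per well were cotreated with 5 μM compound and 1 μM docetaxel for 72 h. Survival (%) was read by MTT and compared with wells without docetaxel.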

[2] = target: T1, ATP-dependent translocase ABCB1; experiment: Inhibition of p-gp in human KB/VCR cells assessed as intracellular accumulation of adriamycin at 5 uM after 3 hrs by fluorescence assay relative to control
In short: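 KBvcr cells plated at 1 × 10^5 per well were given ADM (final 10 μM) with 5 μM compound for 3 h. After ice-cold PBS wash and lysis in 1% SDS, intrinsic ADM fluorescence (ex 485/em 590 nm) was read. Results are expressed as a ratio to the ADM-only control, mean ± SD, n = 3.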

[3] = Cytotoxicity against human KB/VCR cells assessed as cell viability at 5 uM after 72 hrs by MTT assay
In short: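 KB/VCR cells in DMEM with 10% FBS and penicillin/streptomycin, 37 °C, 5% CO2. Cells were allowed to attach for 12 h, then exposed to compound for 72 h. MTT was added for 4 h and formazan read at 490 nm.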

[4] = target: T1, ATP-dependent translocase ABCB1; experiment: Inhibition of p-gp in human KB/VCR cells assessed as potentiation of adriamycin-induced cytotoxicity at 5 uM after 72 hrs by MTT assay
[5] = target: T1, ATP-dependent translocase ABCB1; experiment: Inhibition of p-gp in human KB/VCR cells assessed as potentiation of vincristine-induced cytotoxicity at 5 uM after 72 hrs by MTT assay
[6] = target: T1, ATP-dependent translocase ABCB1; experiment: Inhibition of p-gp in human KB/VCR cells assessed as intracellular accumulation of rhodamine123 at 3 uM after 2 hrs by microplate fluorometric analysis
In short: (§1)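 KBvcr cells plated at 1 × 10^5 per well were pretreated with graded compound concentrations, then given Rhodamine123 10 μM for 2 h at 37 °C. Cells were washed with ice-cold PBS and lysed in 1% SDS. Fluorescence (ex 494/em 517 nm) was read on a microplate fluorometer and compared with untreated cells. Three independent experiments.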

[7] = target: T1, ATP-dependent translocase ABCB1; experiment: Inhibition of p-gp in human KB/VCR cells assessed as intracellular accumulation of rhodamine123 at 2 uM after 2 hrs by microplate fluorometric analysis; in short: as §1
[8] = target: T1, ATP-dependent translocase ABCB1; experiment: Inhibition of p-gp in human KB/VCR cells assessed as intracellular accumulation of rhodamine123 at 0.5 uM after 2 hrs by microplate fluorometric analysis; in short: as §1
[9] = target: T1, ATP-dependent translocase ABCB1; experiment: Inhibition of p-gp in human KB/VCR cells assessed as intracellular accumulation of rhodamine123 after 2 hrs by microplate fluorometric analysis
In short: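 KBvcr cells plated at 1 × 10^5 per well and incubated 2 h at 37 °C in CO2 incubator with 10 μM Rhodamine123, with or without test compounds. Cells washed with ice-cold PBS, then lysed in 1% SDS/PBS. Fluorescence read at ex 494/em 517 nm. Accumulation ratio taken relative to untreated cells. Mean SD of three independent experiments.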

[10] = target: T1, ATP-dependent translocase ABCB1; experiment: Inhibition of p-gp in human KB/VCR cells assessed as potentiation of adriamycin-induced cytotoxicity at 5 uM after 72 hrs by MTT assay relative to verapamil
[11] = target: T1, ATP-dependent translocase ABCB1; experiment: Inhibition of p-gp in human KB/VCR cells assessed as potentiation of vincristine-induced cytotoxicity at 5 uM after 72 hrs by MTT assay relative to verapamil
[12] = target: T1, ATP-dependent translocase ABCB1; experiment: Inhibition of p-gp in human KB/VCR cells assessed as potentiation of 1 uM docetaxel-induced cytotoxicity at 5 uM after 72 hrs by MTT assay relative to verapamil
[13] = target: T1, ATP-dependent translocase ABCB1; experiment: Inhibition of p-gp in human KB/VCR cells assessed as potentiation of 100 nM docetaxel-induced cytotoxicity after 72 hrs by MTT assay
In short: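 KBvcr cells cultured 72 h with fixed 100 nM docetaxel and graded modulator concentrations. Viability read by MTT, formazan at 490 nm. EC50 calculated from dose–response. Mean SD of three independent experiments.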

[14] = target: T1, ATP-dependent translocase ABCB1; experiment: Inhibition of p-gp in human KB/VCR cells assessed as intracellular accumulation of rhodamine123 at 1 uM after 2 hrs by microplate fluorometric analysis; in short: as §1

T1 sequence (P08183 whole entry): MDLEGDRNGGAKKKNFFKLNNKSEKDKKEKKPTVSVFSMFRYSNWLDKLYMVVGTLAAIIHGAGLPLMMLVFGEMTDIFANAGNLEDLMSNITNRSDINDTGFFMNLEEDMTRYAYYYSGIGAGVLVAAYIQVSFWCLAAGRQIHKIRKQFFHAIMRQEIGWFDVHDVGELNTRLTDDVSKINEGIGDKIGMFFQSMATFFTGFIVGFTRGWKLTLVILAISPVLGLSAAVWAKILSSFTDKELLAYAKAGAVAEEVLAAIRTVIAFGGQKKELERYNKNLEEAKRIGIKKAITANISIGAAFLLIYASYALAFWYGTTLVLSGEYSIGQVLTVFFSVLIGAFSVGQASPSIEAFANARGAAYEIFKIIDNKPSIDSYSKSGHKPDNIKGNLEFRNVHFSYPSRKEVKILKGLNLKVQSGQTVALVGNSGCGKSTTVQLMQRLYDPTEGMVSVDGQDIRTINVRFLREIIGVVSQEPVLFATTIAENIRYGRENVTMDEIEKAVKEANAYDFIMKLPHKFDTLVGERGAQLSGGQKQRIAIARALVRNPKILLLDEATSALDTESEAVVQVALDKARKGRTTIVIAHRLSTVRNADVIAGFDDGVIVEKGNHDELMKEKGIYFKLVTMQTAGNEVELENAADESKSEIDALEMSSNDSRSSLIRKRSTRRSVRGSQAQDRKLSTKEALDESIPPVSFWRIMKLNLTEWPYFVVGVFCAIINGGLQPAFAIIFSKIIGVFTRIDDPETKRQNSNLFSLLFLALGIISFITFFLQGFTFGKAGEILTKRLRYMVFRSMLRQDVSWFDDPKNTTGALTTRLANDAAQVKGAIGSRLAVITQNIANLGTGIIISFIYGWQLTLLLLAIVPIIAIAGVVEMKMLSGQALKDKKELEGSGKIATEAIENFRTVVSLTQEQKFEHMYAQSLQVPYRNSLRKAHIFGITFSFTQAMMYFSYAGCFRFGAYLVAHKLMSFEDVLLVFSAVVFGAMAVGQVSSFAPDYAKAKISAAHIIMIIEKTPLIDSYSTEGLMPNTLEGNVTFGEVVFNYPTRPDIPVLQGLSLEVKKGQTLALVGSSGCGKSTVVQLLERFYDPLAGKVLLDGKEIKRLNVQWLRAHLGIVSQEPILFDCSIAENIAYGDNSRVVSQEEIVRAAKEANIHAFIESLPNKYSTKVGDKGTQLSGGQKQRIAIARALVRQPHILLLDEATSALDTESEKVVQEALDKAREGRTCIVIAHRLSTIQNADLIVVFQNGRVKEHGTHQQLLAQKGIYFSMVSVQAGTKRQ

CC1(C)[C@@H](O)CC[C@]2(C)[C@H]3C[C@@H](O)[C@@H]4[C@@H]([C@@](C)(O)CCCNCCc5ccc6c(c5)OCO6)CC[C@@]4(C)[C@]3(C)CC[C@@H]12
inhibition (INH) [1]: Active

CC1(C)[C@@H](O)CC[C@]2(C)[C@H]3C[C@@H](O)[C@@H]4[C@@H]([C@@](C)(O)CCCNCCCc5ccccc5)CC[C@@]4(C)[C@]3(C)CC[C@@H]12
fold change (FC) [2]: 1.3
inhibition (INH) [1]: Active
Activity [3]: Toxic

CC1(C)[C@@H](O)CC[C@]2(C)[C@H]3C[C@@H](O)[C@@H]4[C@@H]([C@@](C)(O)CCCNCc5ccccn5)CC[C@@]4(C)[C@]3(C)CC[C@@H]12
inhibition (INH) [1]: Active

CC1(C)[C@@H](O)CC[C@]2(C)[C@H]3C[C@@H](O)[C@@H]4[C@@H]([C@@](C)(O)CCCNCc5cccnc5)CC[C@@]4(C)[C@]3(C)CC[C@@H]12
fold change (FC) [2]: 1.3
inhibition (INH) [4]: Active
inhibition (INH) [5]: Active
inhibition (INH) [1]: Active

CC1(C)[C@@H](O)CC[C@]2(C)[C@H]3C[C@@H](O)[C@@H]4[C@@H]([C@@](C)(O)CCCNCc5ccncc5)CC[C@@]4(C)[C@]3(C)CC[C@@H]12
inhibition (INH) [1]: Active

COc1ccc(NCCC[C@](C)(O)[C@H]2CC[C@]3(C)[C@@H]2[C@H](O)C[C@@H]2[C@@]4(C)CC[C@H](O)C(C)(C)[C@@H]4CC[C@]23C)cc1
inhibition (INH) [1]: Not Active

CC1(C)[C@@H](O)CC[C@]2(C)[C@H]3C[C@@H](O)[C@@H]4[C@@H]([C@@](C)(O)CCCNCc5ccccc5)CC[C@@]4(C)[C@]3(C)CC[C@@H]12
RFU [6]: 95300
RFU [7]: 57000
RFU [8]: 39800
fold change (FC) [2]: 1.3
inhibition (INH) [9]: Dose-dependent effect
fold change (FC) [10]: 1.3
fold change (FC) [11]: 1.3
fold change (FC) [12]: 1.5
inhibition (INH) [1]: Active
inhibition (INH) [13]: Dose-dependent effect

C[C@H](NCCC[C@](C)(O)[C@H]1CC[C@]2(C)[C@@H]1[C@H](O)C[C@@H]1[C@@]3(C)CC[C@H](O)C(C)(C)[C@@H]3CC[C@]12C)c1ccccc1
inhibition (INH) [1]: Active
Activity [3]: Toxic

COc1ccc(CNCCC[C@](C)(O)[C@H]2CC[C@]3(C)[C@@H]2[C@H](O)C[C@@H]2[C@@]4(C)CC[C@H](O)C(C)(C)[C@@H]4CC[C@]23C)cc1
inhibition (INH) [1]: Active

CC1(C)[C@@H](O)CC[C@]2(C)[C@H]3C[C@@H](O)[C@@H]4[C@@H]([C@@](C)(O)CCCNCc5ccc(F)cc5)CC[C@@]4(C)[C@]3(C)CC[C@@H]12
inhibition (INH) [1]: Active
Activity [3]: Toxic

CC1(C)[C@@H](O)CC[C@]2(C)[C@H]3C[C@@H](O)[C@@H]4[C@@H]([C@@](C)(O)CCCNCc5ccc(Cl)cc5)CC[C@@]4(C)[C@]3(C)CC[C@@H]12
inhibition (INH) [1]: Active
Activity [3]: Toxic

COc1ccc(CNCCC[C@](C)(O)[C@H]2CC[C@]3(C)[C@@H]2[C@H](O)C[C@@H]2[C@@]4(C)CC[C@H](O)C(C)(C)[C@@H]4CC[C@]23C)cc1OC
inhibition (INH) [1]: Active

CC1(C)[C@@H](O)CC[C@]2(C)[C@H]3C[C@@H](O)[C@@H]4[C@@H]([C@@](C)(O)CCCNCCc5ccccc5)CC[C@@]4(C)[C@]3(C)CC[C@@H]12
RFU [6]: 105300
RFU [7]: 63700
RFU [14]: 48700
RFU [8]: 43200
fold change (FC) [2]: 1.3
inhibition (INH) [9]: Dose-dependent effect
fold change (FC) [10]: 1.4
fold change (FC) [11]: 1.8
fold change (FC) [12]: 2.6
inhibition (INH) [1]: Active
inhibition (INH) [13]: Dose-dependent effect

CC1(C)[C@@H](O)CC[C@]2(C)[C@H]3C[C@@H](O)[C@@H]4[C@@H]([C@@](C)(O)CCCNCCc5ccc(Cl)cc5)CC[C@@]4(C)[C@]3(C)CC[C@@H]12
fold change (FC) [2]: 1.3
inhibition (INH) [1]: Active
Activity [3]: Toxic

CC1(C)[C@@H](O)CC[C@]2(C)[C@H]3C[C@@H](O)[C@@H]4[C@@H]([C@@](C)(O)CCCNCCc5ccc([N+](=O)[O-])cc5)CC[C@@]4(C)[C@]3(C)CC[C@@H]12
fold change (FC) [2]: 1.3
inhibition (INH) [1]: Active
Activity [3]: Toxic

COc1ccc(CCNCCC[C@](C)(O)[C@H]2CC[C@]3(C)[C@@H]2[C@H](O)C[C@@H]2[C@@]4(C)CC[C@H](O)C(C)(C)[C@@H]4CC[C@]23C)cc1OC
fold change (FC) [2]: 1.3
inhibition (INH) [4]: Active
inhibition (INH) [5]: Active
inhibition (INH) [1]: Active

CNCCC[C@](C)(O)[C@H]1CC[C@]2(C)[C@@H]1[C@H](O)C[C@@H]1[C@@]3(C)CC[C@H](O)C(C)(C)[C@@H]3CC[C@]12C
inhibition (INH) [1]: Not Active

CCNCCC[C@](C)(O)[C@H]1CC[C@]2(C)[C@@H]1[C@H](O)C[C@@H]1[C@@]3(C)CC[C@H](O)C(C)(C)[C@@H]3CC[C@]12C
inhibition (INH) [1]: Not Active

CCCNCCC[C@](C)(O)[C@H]1CC[C@]2(C)[C@@H]1[C@H](O)C[C@@H]1[C@@]3(C)CC[C@H](O)C(C)(C)[C@@H]3CC[C@]12C
inhibition (INH) [1]: Not Active

CC(C)NCCC[C@](C)(O)[C@H]1CC[C@]2(C)[C@@H]1[C@H](O)C[C@@H]1[C@@]3(C)CC[C@H](O)C(C)(C)[C@@H]3CC[C@]12C
inhibition (INH) [1]: Not Active

CC(C)(C)NCCC[C@](C)(O)[C@H]1CC[C@]2(C)[C@@H]1[C@H](O)C[C@@H]1[C@@]3(C)CC[C@H](O)C(C)(C)[C@@H]3CC[C@]12C
inhibition (INH) [1]: Not Active

CC1(C)[C@@H](O)CC[C@]2(C)[C@H]3C[C@@H](O)[C@@H]4[C@@H]([C@@](C)(O)CCCNC5CC5)CC[C@@]4(C)[C@]3(C)CC[C@@H]12
inhibition (INH) [1]: Not Active

CC1(C)[C@@H](O)CC[C@]2(C)[C@H]3C[C@@H](O)[C@@H]4[C@@H]([C@@](C)(O)CCCNCCCn5ccnc5)CC[C@@]4(C)[C@]3(C)CC[C@@H]12
inhibition (INH) [1]: Not Active

CC1(C)[C@@H](O)CC[C@]2(C)[C@H]3C[C@@H](O)[C@@H]4[C@@H]([C@@](C)(O)CCCNCCN5CCNCC5)CC[C@@]4(C)[C@]3(C)CC[C@@H]12
inhibition (INH) [1]: Not Active

CC1(C)[C@@H](O)CC[C@]2(C)[C@H]3C[C@@H](O)[C@@H]4[C@@H]([C@@](C)(O)CCCNCCCO)CC[C@@]4(C)[C@]3(C)CC[C@@H]12
inhibition (INH) [1]: Not Active

CC(C)=CCC[C@](C)(O)[C@H]1CC[C@]2(C)[C@@H]1[C@H](O)C[C@@H]1[C@@]3(C)CC[C@H](O)C(C)(C)[C@@H]3CC[C@]12C
inhibition (INH) [1]: Not Active
Activity [3]: Non-toxic

COc1ccc(CCN(C)CCC[C@@](C#N)(c2ccc(OC)c(OC)c2)C(C)C)cc1OC
RFU [6]: 98700
RFU [7]: 53000
RFU [14]: 46100
RFU [8]: 35900
